{"source": "ChEMBL document CHEMBL4052630", "about": "“Design, synthesis and evaluation of scutellarein-O-acetamidoalkylbenzylamines as potential multifunctional agents for the treatment of Alzheimer's disease” (Eur J Med Chem, 2017)", "key": {"[1]": {"assay": "Metal chelating activity assessed as disaggregation of Cu2+ induced amyloid beta (1 to 42) fibrils at 25 uM treated for 24 hrs post Cu2+ treatment for 24 hrs by ThT-based fluorometric method relative to control", "summary_of_the_method": "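Fibrils preformed from Aβ1-42 (25 µM) plus Cu2+ (25 µM) in 20 mM HEPES pH 6.6, 150 mM NaCl, 24 h at 37 °C. Compound (25 µM) then added for another 24 h at 37 °C. Thioflavin T (5 µM, glycine-NaOH pH 8.5) fluorescence read at ex 446/em 490 nm. Triplicate.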"}, "[2]": {"assay": "Inhibition of rat serum BuChE using butyrylthiocholine iodide as substrate after 15 mins by Ellman's method", "assay_type": "ADME"}, "[3]": {"tested_on": "Mus musculus", "assay": "Reversal of scopolamine-induced memory impairment in Kunming mouse assessed as step-down latency time at 22 mg/kg, po administered 60 mins prior to training trial followed by scopolamine challenge at 30 mins post dose measured 24 hrs after training trial by passive avoidance test", "assay_type": "functional", "summary_of_the_method": "(§1)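 Kunming mice, 18–22 g, six weeks old, either sex; 10 per group. Oral dosing 1 h before training (test compound 3.67, 7.33, 22 mg/kg; donepezil 5.0 mg/kg), scopolamine 3 mg/kg i.p. 30 min later. Training: 0.5 mA, 2 s foot shock on stepping off the block. Step-down latency measured 24 h later. Mean ± SEM.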"}, "[4]": {"tested_on": "PC-12", "assay": "Neuroprotective activity against H2O2-induced cell injury in rat PC12 cells assessed as cell viability at 10 uM preincubated for 24 hrs followed by incubation with H2O2 for 2 hrs measured after 24 hrs by MTT assay (reference value: 43.9%)", "assay_type": "functional", "settings": "read-out: Activity", "summary_of_the_method": "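PC12 cells in phenol-red-free DMEM with 10% FCS, plated at 10^5 cells/well. Cells preincubated 24 h with compound (1.0 or 10.0 µM; dissolved in 2% DMSO, diluted in PBS), then exposed to H2O2 100 µM for 2 h. Medium replaced; viability assessed 24 h later by MTT (4 h, 37 °C), lysis in DMF/SDS, A590.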"}, "[5]": {"target": "T1, Acetylcholinesterase (Homo sapiens, UniProt P22303)", "T1 sequence (P22303 whole entry)": "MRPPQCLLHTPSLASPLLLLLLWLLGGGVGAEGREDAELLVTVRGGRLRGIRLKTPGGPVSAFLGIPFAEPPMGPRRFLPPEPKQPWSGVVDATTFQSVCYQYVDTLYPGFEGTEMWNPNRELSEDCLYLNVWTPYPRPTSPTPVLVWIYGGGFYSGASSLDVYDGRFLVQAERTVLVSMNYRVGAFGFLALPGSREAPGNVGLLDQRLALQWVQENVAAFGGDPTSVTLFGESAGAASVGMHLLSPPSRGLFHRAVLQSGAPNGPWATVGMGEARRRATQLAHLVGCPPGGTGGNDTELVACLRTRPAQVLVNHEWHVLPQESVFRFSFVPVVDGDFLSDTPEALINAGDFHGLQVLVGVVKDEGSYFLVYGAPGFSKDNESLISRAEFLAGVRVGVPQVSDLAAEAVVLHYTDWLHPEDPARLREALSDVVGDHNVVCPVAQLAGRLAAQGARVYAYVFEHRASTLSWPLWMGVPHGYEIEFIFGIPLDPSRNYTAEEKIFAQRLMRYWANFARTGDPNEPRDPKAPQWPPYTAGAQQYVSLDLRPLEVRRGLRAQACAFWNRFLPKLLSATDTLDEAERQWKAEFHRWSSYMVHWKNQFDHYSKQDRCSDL", "assay": "Inhibition of human erythrocyte AChE using acetylthiocholine iodide as substrate after 15 mins by Ellman's method"}, "[6]": {"target": "Amyloid-beta precursor protein (Homo sapiens) (UniProt P05067)", "sequence (P05067 whole entry)": "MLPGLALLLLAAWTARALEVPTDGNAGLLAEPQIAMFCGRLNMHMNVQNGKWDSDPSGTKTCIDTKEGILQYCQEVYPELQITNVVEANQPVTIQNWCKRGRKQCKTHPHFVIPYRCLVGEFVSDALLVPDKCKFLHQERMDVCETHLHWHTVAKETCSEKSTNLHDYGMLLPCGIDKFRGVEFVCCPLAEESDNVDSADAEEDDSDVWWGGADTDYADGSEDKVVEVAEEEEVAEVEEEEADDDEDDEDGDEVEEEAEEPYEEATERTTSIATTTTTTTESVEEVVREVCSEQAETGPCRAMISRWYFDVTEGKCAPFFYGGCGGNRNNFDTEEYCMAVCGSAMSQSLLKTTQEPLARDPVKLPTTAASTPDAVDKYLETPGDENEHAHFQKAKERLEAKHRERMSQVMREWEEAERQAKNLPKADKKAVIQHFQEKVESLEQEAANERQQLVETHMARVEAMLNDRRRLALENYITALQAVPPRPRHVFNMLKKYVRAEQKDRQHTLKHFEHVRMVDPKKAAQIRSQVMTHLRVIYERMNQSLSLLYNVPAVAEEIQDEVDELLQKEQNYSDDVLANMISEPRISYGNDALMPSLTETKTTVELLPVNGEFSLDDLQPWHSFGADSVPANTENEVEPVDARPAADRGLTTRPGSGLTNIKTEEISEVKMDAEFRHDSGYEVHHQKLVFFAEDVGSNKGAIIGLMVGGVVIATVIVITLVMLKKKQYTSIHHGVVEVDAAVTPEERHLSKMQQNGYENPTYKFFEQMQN", "assay": "Inhibition of amyloid beta (1 to 42) (unknown origin) self aggregation at 25 uM after 24 hrs by ThT-based fluorometric method relative to control", "summary_of_the_method": "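Aβ1-42 (25 µM final) incubated at 37 °C for 24 h ± compound in 50 mM phosphate buffer pH 7.4, with DMSO stocks diluted in buffer. Then 5 µM thioflavin T in 50 mM glycine-NaOH pH 8.5 was added and read at ex 446/em 490 nm. Run in triplicate. % inhibition = (1−IFi/IFc)×100 after background subtraction.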"}, "[7]": {"tested_on": "Mus musculus", "assay": "Reversal of scopolamine-induced memory impairment in Kunming mouse assessed as step-down latency time at 7.33 mg/kg, po administered 60 mins prior to training trial followed by scopolamine challenge at 30 mins post dose measured 24 hrs after training trial by passive avoidance test", "assay_type": "functional", "summary_of_the_method": "as §1"}, "[8]": {"target": "T1, Acetylcholinesterase", "assay": "Inhibition of human erythrocyte AChE induced amyloid beta (1 to 40) aggregation at 25 uM after 24 hrs by ThT-based fluorometric method relative to control", "summary_of_the_method": "(§2)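 HFIP-pretreated Aβ1-40 (230 µM final) co-incubated 24 h at room temperature with human AChE (2.3 µM; Aβ/AChE 100:1) ± compound in sodium phosphate buffer pH 8.0. Then 5 µM thioflavin T in glycine-NaOH pH 8.5 was added and read at ex 446/em 490 nm. Triplicate. % inhibition calculated from fluorescence with/without inhibitor, each minus its blank (Aβ alone, AChE alone, Aβ+inhibitor).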"}, "[9]": {"assay": "Metal chelating activity assessed as compound-Fe2+ complex formation by measuring shift in maximum absorption wavelength at 37.5 uM after 30 mins by UV-vis spectrophotometric method", "summary_of_the_method": "(§3)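 UV absorption scanned from 200 to 600 nm after 30 min at room temperature in methanol. Compound and each metal salt (CuCl2, ZnCl2, AlCl3, FeSO4) were at 37.5 µM final. Spectra compared with and without metal.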"}, "[10]": {"assay": "Metal chelating activity assessed as compound-Al3+ complex formation by measuring shift in maximum absorption wavelength at 37.5 uM after 30 mins by UV-vis spectrophotometric method", "summary_of_the_method": "as §3"}, "[11]": {"organism": "Rattus norvegicus", "assay": "Selectivity index, ratio of IC50 for rat serum BuChE to IC50 for rat cortex homogenate AChE", "summary_of_the_method": "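Modified Ellman assay. AChE from 5% rat cortex homogenate, pre-incubated 5 min with iso-OMPA (4.0 mmol/L). BuChE from 25% rat serum. Enzyme incubated with compound (<1% DMSO) and acetyl- or butyrylthiocholine iodide (1 mmol/L) in phosphate buffer pH 7.4 for 15 min at 37 °C. DTNB added, read at 405 nm. IC50 from 3 independent experiments. Index = BuChE IC50/AChE IC50.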"}, "[12]": {"target": "Amyloid-beta precursor protein (Homo sapiens) (UniProt P05067)", "assay": "Inhibition of amyloid beta (1 to 42) (unknown origin) self aggregation at 12.5 uM after 24 hrs by ThT-based fluorometric method relative to control", "summary_of_the_method": "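Aβ1-42 (25 µM final) incubated 24 h at 37 °C with or without compound (1-50 µM) in 50 mM phosphate buffer pH 7.4. Thioflavin T (5 µM in glycine-NaOH pH 8.5) then added, fluorescence read at ex 446/em 490 nm. Inhibition = (1-IFi/IFc)×100 after background subtraction. Run in triplicate.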"}, "[13]": {"assay": "Metal chelating activity assessed as mole fraction of compound required to show 1:1 stoichiometry for Cu2+-compound complex up to 37.5 uM after 30 mins by UV-vis spectrophotometric method", "summary_of_the_method": "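Molar-ratio titration in methanol: compound fixed at 37.5 µM final with CuCl2 at 3.75-93.75 µM final. Absorbance at 386 nm taken after numerical subtraction of CuCl2 and compound spectra, and plotted against mole fraction of compound. Stoichiometry taken from the intersection of two straight lines.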"}, "[14]": {"assay": "Cytotoxicity against human SH-SY5Y cells assessed as cell viability at 100 uM after 24 hrs by MTT assay relative to control", "assay_type": "cell-based", "settings": "read-out: Activity", "summary_of_the_method": "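SH-SY5Y cells grown in DMEM with 10% FBS at 37 °C, 5% CO2, seeded 4 × 10^4 cells/well and incubated 24 h. Compounds given at 1, 10 and 100 µM (1% DMSO final) for 24 h. MTT (5 mg/ml) added for 4 h, cells lysed overnight in DMF/SDS, absorbance read at 590 nm against control. Three independent experiments.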"}, "[15]": {"target": "T1, Acetylcholinesterase", "assay": "Inhibition of human erythrocyte AChE induced amyloid beta (1 to 40) aggregation after 24 hrs by ThT-based fluorometric method", "summary_of_the_method": "as §2"}}, "note": "Calls of active or inactive are those of the source. The calls are words filed in the database; no cut-off is given here."}
{"smiles": "CCN(CCCCNC(=O)COc1ccc(-c2cc(=O)c3c(O)c(OC)c(OC)cc3o2)cc1)Cc1ccccc1OC", "values": [{"measurement": "Activity", "setting": "[1]", "value": 66.3, "unit": "%"}, {"measurement": "IC50", "setting": "[2]", "value": "> 500000", "unit": "nM"}, {"measurement": "Time", "setting": "[3]", "value": 176.4, "unit": "s"}, {"measurement": "viability at 10 µM", "setting": "[4]", "value": 82.7, "unit": "%"}, {"measurement": "IC50", "setting": "[5]", "value": 39, "unit": "nM"}, {"measurement": "inhibition", "setting": "[6]", "value": 57.1, "unit": "%"}, {"measurement": "Time", "setting": "[7]", "value": 194.3, "unit": "s"}, {"measurement": "inhibition", "setting": "[8]", "value": 32.7, "unit": "%"}, {"measurement": "Activity", "setting": "[9]", "value": "inactive"}, {"measurement": "Activity", "setting": "[10]", "value": "Active"}, {"measurement": "Ratio IC50", "setting": "[11]", "value": "> 9800"}, {"measurement": "inhibition", "setting": "[12]", "value": 43.6, "unit": "%"}, {"measurement": "Activity", "setting": "[13]", "value": 0.99, "unit": "molar ratio"}, {"measurement": "viability at 24 h, 100 µM", "setting": "[14]", "value": 82.4, "unit": "%"}, {"measurement": "inhibition", "setting": "[15]", "value": "Dose-dependent effect"}]}
